Test results reported in ChEMBL document CHEMBL1156178, “Discovery of novel 6,6-heterocycles as transient receptor potential vanilloid (TRPV1) antagonists” (J Med Chem, 2010).
Converted amounts (≈) assume the structure as drawn.

What was measured:
[1] = molecular target: Transient receptor potential cation channel subfamily V member 1 (Homo sapiens, UniProt Q8NER1); experiment: Antagonist activity at human recombinant TRPV1 expressed in HEK293 cells assessed as inhibition of capsaicin-induced calcium mobilization by FLIPR assay
[2] = Solubility in 0.1 N HCL after 4 hrs by HPLC/MS analysis; format: physicochemical
Rattus norvegicus [3] = species: Rattus norvegicus; experiment: Analgesic activity against carrageenan-induced thermal hyperalgesia in rat; format: functional; conditions: read-out: MED
[4] = Metabolic stability in rat liver microsomes assessed as compound remaining at 1 uM after 10 mins by LCMS analysis; format: ADME, Microsome; conditions: read-out: Activity
Summary of the method: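 Compound (1 μM) incubated at 37 °C with 0.5 mg/mL male pooled rat liver microsomes; NADPH added to start the reaction. Aliquots were taken at 0 and 10 min and quenched into ice-cold acetonitrile with internal standard, then centrifuged. Parent was monitored as the M+1 ion by ESI-LCMS in selected-ion mode. Percent remaining was taken as the 10 min/0 min signal ratio, corrected by internal-standard recovery.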

[5] = Half life in rat at 2.7 mg/kg, iv and 2 mg/kg, po; format: ADME, organism-based; conditions: in vivo
MDR1 = experiment: Apparent permeability across pig LLC-PK1 cells expressing MDR1; format: ADME, cell-based, Sus scrofa
Rattus norvegicus [6] = experiment: Clearance in rat at […] iv dose; format: ADME, organism-based; parameters: dose 1.5 mg/kg, route intravenous; conditions: in vivo
[7] = Tmax in rat at […], iv and 10 mg/kg, po; format: ADME, organism-based; conditions: in vivo
[8] = Oral bioavailability in rat at 10 mg/kg; format: ADME, organism-based; conditions: in vivo
[9] = Clearance in rat at […], iv and 10 mg/kg, po; format: ADME, organism-based; conditions: in vivo
[10] = Volume of distribution in rat at […], iv and 10 mg/kg, po; format: ADME, organism-based; conditions: in vivo
[11] = Half life in rat at […], iv and 10 mg/kg, po; format: ADME, organism-based; conditions: in vivo

Sequence of Transient receptor potential cation channel subfamily V member 1 (Q8NER1 whole entry): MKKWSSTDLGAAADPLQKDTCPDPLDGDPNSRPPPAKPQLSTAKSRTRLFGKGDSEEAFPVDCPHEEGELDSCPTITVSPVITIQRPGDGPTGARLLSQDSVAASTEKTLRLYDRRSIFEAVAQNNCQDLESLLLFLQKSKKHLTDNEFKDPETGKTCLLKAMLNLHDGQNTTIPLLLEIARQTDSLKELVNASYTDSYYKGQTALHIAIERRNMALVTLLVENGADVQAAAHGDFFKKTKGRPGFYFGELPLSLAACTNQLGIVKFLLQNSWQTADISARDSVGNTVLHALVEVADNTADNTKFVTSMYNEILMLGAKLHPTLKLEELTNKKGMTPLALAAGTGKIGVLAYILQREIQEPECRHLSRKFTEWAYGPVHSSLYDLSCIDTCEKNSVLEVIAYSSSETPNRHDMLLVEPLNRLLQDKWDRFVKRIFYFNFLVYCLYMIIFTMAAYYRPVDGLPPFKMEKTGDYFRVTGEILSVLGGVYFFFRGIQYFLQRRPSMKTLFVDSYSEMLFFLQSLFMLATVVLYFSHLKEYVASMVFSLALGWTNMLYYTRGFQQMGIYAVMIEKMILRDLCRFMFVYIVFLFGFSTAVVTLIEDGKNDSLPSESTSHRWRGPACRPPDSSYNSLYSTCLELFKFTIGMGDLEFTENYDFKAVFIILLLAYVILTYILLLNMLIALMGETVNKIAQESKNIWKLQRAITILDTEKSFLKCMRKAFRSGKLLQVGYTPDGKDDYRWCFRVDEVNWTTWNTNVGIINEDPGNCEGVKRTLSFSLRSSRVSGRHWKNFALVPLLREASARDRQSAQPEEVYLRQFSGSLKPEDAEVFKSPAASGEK

| Structure (SMILES) | IC50 [1] | solubility at 4 h [2] | minimal effective dose (Rattus norvegicus [3]) | remaining at 10 min, 1 µM [4] | half-life [5] | Papp (MDR1) | CL (Rattus norvegicus [6]) | Tmax [7] | bioavailability [8] | clearance [9] | Vd [10] | half-life [11] |
| --- | --- | --- | --- | --- | --- | --- | --- | --- | --- | --- | --- | --- |
| FC(F)(F)c1ccc(Nc2ncnc3cc(-c4ncccc4C(F)(F)F)cnc23)cc1 | 0.63 nM | 6 µg/mL (≈ 13.8 µM) |  |  |  |  |  |  |  |  |  |  |
| FC(F)(F)c1ccc(Nc2ncnc3cc(-c4ncccc4C(F)(F)F)ccc23)cc1 [NGD-8243] |  | 16 µg/mL (≈ 36.8 µM) | 0.1 mg/kg | 93% | 8 h | 11 ×10⁻⁶ cm/s |  |  |  |  |  |  |
| FC(F)(F)c1ccc(Nc2ncnc3cc(-c4ncccc4C(F)(F)F)ccc23)nc1 |  | 33 µg/mL (≈ 75.8 µM) |  | 91% |  |  | 4.2 (ml/min)/kg |  |  |  |  |  |
| Cl.FC(F)(F)c1ccc(Nc2ncnc3cc(-c4ncccc4C(F)(F)F)ccc23)cn1 |  | 35 µg/mL |  | 100% |  |  |  | 4.7 h | 65% | 22 mL/min/kg | 5.5 L/kg | 4 h |
